rRNA inh HTS = selective bacterial rRNA inhibition in E. coli; E. coli WT GFP vs humanized-ribosome RFP mutants, fluorescence, 24 h; active compounds read low; DMSO median 0, no signal -100; GFP signal change (wild-type ribosome), % (test concentration not listed); hit rate 1.6% among 350,000; AID 720706;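 active = significant combined selectivity score with lowered wild-type GFP, culture density cut under 30%, mutant RFP and density less affected; inactive = any of these conditions unmet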
EWS-Fli inh = inhibitors of EWS/Fli oncoprotein transcriptional activity | A673 NR0B1-luciferase reporter, viability-normalised | inhibition, % at 12.6 µM | hit rate 0.67% among 350,000 | AID 651661;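 active = mean inhibition of at least 50% after viability correction, with every replicate also passing that limit; inconclusive = mean reaches 50% but only one of two replicates passes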;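 also: firefly luciferase signal divided by Alamar Blue viability fluorescence both relative to DMSO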
LGR2 antag = Drosophila LGR2 receptor signaling inhibition | HEK293 LGR2, CRE-luciferase, bursicon-stimulated, 4 h | hit rate 0.35% among 380,000 | inhibition, % at 9.99 µM | AID 720647;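 active = drop in luminescence signal, shown as inhibition above about 50% in the replicate tests, limit read from the data, passing the limit was not always enough; inconclusive = probably only some replicates passing the limit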;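 also: agonist challenge used bursicon conditioned medium at about half maximal strength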
E-selectin induc = induces E-selectin expression in human endothelial cells; P16581; HUVEC E-selectin immunofluorescence imaging; normalized: neutral wells 0, TNF-alpha wells 100; activation, % at 7.58 µM; hit rate 0.37% among 260,000; AID 686992;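 active = mean E-selectin-positive cell signal at least 10% of the positive control, reached in at least 60% of replicates, without over 20% cell loss; inconclusive = no rule given, readout overlaps actives, possibly toxicity-flagged; inactive = the rest, including those meeting only one limit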
Target sequence (P16581 whole entry, looked up): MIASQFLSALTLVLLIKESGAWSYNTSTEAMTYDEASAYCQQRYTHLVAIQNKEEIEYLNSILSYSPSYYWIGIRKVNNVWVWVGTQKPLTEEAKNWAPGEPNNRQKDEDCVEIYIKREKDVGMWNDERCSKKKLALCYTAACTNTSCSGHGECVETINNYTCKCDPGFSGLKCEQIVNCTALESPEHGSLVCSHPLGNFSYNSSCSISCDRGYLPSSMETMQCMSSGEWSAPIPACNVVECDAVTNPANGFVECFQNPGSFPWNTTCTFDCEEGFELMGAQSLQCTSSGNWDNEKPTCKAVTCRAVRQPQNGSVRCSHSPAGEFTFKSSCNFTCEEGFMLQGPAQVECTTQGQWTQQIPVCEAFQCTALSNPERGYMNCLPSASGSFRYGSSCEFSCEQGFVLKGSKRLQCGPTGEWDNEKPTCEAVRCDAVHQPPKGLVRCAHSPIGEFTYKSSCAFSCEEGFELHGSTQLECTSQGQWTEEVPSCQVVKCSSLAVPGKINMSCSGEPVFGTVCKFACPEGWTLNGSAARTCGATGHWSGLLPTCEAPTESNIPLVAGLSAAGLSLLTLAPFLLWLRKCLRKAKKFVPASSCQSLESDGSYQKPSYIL
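System: HUVEC / Compound: single concentration / Signal: immunofluorescence imaging / Read-out: percent E-selectin-positive cells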
AID977621 = growth inhibition of wild-type GFP E. coli, dose response, H69 mutant RFP, cherry-pick; shares compounds with rRNA inh HTS; E. coli wild-type GFP strain growth, fluorescence, 24 h; activity change, negative = inhibition at 50 µM; 1,900 tested, under 10 active;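 active = Wild-type ribosome reporter drop at least double the humanized mutant ribosome reporter drop, growth loss under a set limit; inconclusive = no clear call, values can overlap the other calls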;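 also: wild-type GFP and H69 mutant RFP strains grown together 50/50 in each well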
AID977628 = E. coli growth inhibition, wild-type GFP versus h24 humanized RFP strain, dose response, h24 mutant RFP vs wild-type GFP, cherry-pick; 1,900 tested, under 10 active; E. coli WT GFP strain growth, fluorescence, 24 h; shares compounds with rRNA inh HTS; AID 977628; activity change, negative = inhibition at 50 µM;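 active = compound lowering the normal-ribosome reporter at least twice as much as the humanized-ribosome reporter, growth loss under a set limit; inconclusive = no clear call, values can overlap the other calls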;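 also: wild-type GFP and h24 humanized RFP strains co-cultured 1 to 1 per well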
Active calls of the source: *; ? = inconclusive; nt = not tested or not shown; ! = a repeat was not active. Most compounds without a hit are left out; they make up all but 2.4% or so of the library.

SMILES	rRNA inh HTS	EWS-Fli inh	LGR2 antag	E-selectin induc	AID977621	AID977628
COc1ccc2c(c1)c(C(C)=O)c(C)n2CCc1ccc(OC)c(OC)c1	-33*	-16	4	0	-11	nt
Cc1cc2nc(SCC(=O)O)nc(C)c2cc1C	-17*	-40	5	nt	-16	nt
CS(=O)(=O)c1ccc2nc(NC(=O)CN3C(=O)C4CC=CCC4C3=O)sc2c1 (stereo not given)	6	2	6	0	nt	nt
Cc1ccccc1S(=O)(=O)N[C@@H]1CC[C@H](CCn2cc(Cc3ccccc3)nn2)O[C@@H]1CO	-4	7	-8	0	nt	nt
CCOc1ccc2nc(NC(=O)CSc3cn[nH]n3)sc2c1	-5	-22	15	nt	nt	nt
COc1ccc(OC)c(NC(=O)CN(C)CC(=O)Nc2ccccc2Br)c1	-25*	5	14	-2	-20	?
CC1CCN(CC(O)COCCC23CC4CC(CC(C4)C2)C3)CC1 (stereo not given)	-40*	-16	1	nt	-2.8	nt
O=c1c2ccccc2cnn1Cc1n[nH]c(=S)n1C1CC2CCC1C2 (stereo not given)	-20*	13	0	1	-3.5	nt
O=C(Nc1ccc2c(c1)[C@@H]1C[C@H](CC(=O)N3CCCCC3)O[C@H](CO)[C@@H]1O2)c1ccc2c(c1)OCO2	-6	-28	-30	0	nt	nt
O=C(CN1CCCCC1)n1c2ccccc2c2ccccc21	-24*	3	-33	2	-3	-0.41
Nc1nc2ccccc2n1CCOc1ccc(F)cc1	-21*	4	4	nt	-6.1	-14
O=C(C[C@H]1C[C@@H]2c3cc(NC(=O)Nc4ccccc4F)ccc3O[C@@H]2[C@H](CO)O1)NCc1ccc2c(c1)OCO2	0	-6	2	0	nt	nt
Cc1ccc(C(C)C)c(OCc2ccc(C(=O)N/N=C/c3ccc(C(=O)O)cc3)cc2)c1	3	32	-59	nt	nt	nt
O=C(Nc1cc(S(=O)(=O)N2CCCCC2)ccc1N1CCCCC1)C1CC1	-20*	11	16	1	-6.5	-5.6
CCCCNC(=O)c1onc(CSc2cc(C)cc(C)c2)c1C(=O)O	-29*	2	3	0	-7.9	nt
COc1cc(NC(=O)CSc2nc(C)cs2)cc(OC)c1	-30*	-7	-8	nt	-16	nt
C/C=C/c1ccc2c(c1)O[C@H](CN(C)Cc1cccc(F)c1)[C@H](C)CN([C@@H](C)CO)S2(=O)=O	-31	7	16	-1	nt	nt
CCCCOc1ccc(-c2nnn(CCC(=O)N3CCOCC3)n2)cc1	-22*	-37	-16	nt	4	-8.5
C[C@H](CO)N1C[C@H](C)[C@@H](CN(C)C(=O)CN(C)C)Oc2cc(C#Cc3ccc(F)cc3)ccc2S1(=O)=O	0	5	4	-1	nt	nt
O=C(O)CC(CC(=O)Nc1ccc(Oc2ccccc2)cc1)c1ccccc1 (stereo not given)	-27*	21	9	nt	-19	-23
CN1C(=O)c2cc(NC(=O)C3CC3)ccc2OC[C@H]2O[C@@H](CC(=O)NCc3ccccc3F)CC[C@@H]21	0	-1	-7	0	nt	nt
Cc1c(NC(=O)/C(C#N)=C/c2ccc3ccccc3c2)c(=O)n(-c2ccccc2)n1C	nt	0	nt	nt	nt	nt
C[C@@H]1CN(C)C(=O)c2cc(NS(C)(=O)=O)ccc2O[C@@H]1CN(C)S(C)(=O)=O	2	nt	nt	nt	nt	nt
C[C@@H]1CN([C@H](C)CO)C(=O)c2cccc(NS(=O)(=O)c3ccc(Cl)cc3)c2O[C@@H]1CN(C)S(C)(=O)=O	-14	-1	8	-1	nt	nt
Cc1c(C(=O)O)oc2ccc(S(=O)(=O)NCc3ccc(F)cc3)cc12	nt	nt	0	nt	nt	nt
SMILES	rRNA inh HTS	EWS-Fli inh	LGR2 antag	E-selectin induc	AID977621	AID977628
Nc1nc(Nc2ccccc2F)nc(NCc2ccco2)c1[N+](=O)[O-]	-20*	-6	-41	5	?	nt
CCOC(=O)c1cnc2ccccc2c1NCc1ccco1	-29*	-1	-22	nt	nt	-10
C[C@H]1CN([C@@H](C)CO)C(=O)c2cc(C#Cc3ccncc3)cnc2O[C@@H]1CN(C)CC1CCCC1	13	-18	7	0	nt	nt
Cc1noc(C)c1NC(=O)N(C)C[C@@H]1OCCCC[C@H](C)Oc2ccc(NS(=O)(=O)c3ccc(Cl)cc3)cc2C(=O)N([C@@H](C)CO)C[C@@H]1C	-1	0	-18	nt	nt	nt
C[C@@H]1CN([C@H](C)CO)C(=O)c2cc(C#Cc3cccc(F)c3)cnc2O[C@@H]1CN(C)CC1CC1	5	5	2	0	nt	nt
COc1ccc(C2CN=NC23CCc2ccccc2C3=O)cc1 (stereo not given)	-20*	32	-30	4	1.1	nt
O=C(Nc1ccc(F)c(Cl)c1)C1CC2CCC1C2 (stereo not given)	-28*	-9	0	2	4.3	5
CO[C@@H]1CN(C)C(=O)c2ccc(NC(C)=O)cc2OC[C@H](C)N(C(=O)c2ccccn2)C[C@@H]1C	1	0	-17	0	nt	nt
C[C@@H]1CCCCO[C@H](CN(C)Cc2ccc(C(=O)Nc3ccccc3N)cc2)[C@H](C)CN([C@@H](C)CO)C(=O)c2cc(N(C)C)ccc2O1	-2	nt	nt	nt	nt	nt
O=C(Nc1cccnc1)c1sc2cccc(F)c2c1Cl	-20*	-40	-31	0	-8.2	-2.7
O=C(NCc1ccccc1)c1nc(S(=O)(=O)Cc2ccccc2)ncc1Cl	-24*	nt	3	0	-24	-7.2
COc1ccc(S(=O)(=O)Nc2ccc3c(c2)CC(=O)N([C@H](C)CO)C[C@@H](C)[C@H](CN(C)C(=O)Nc2cccc4ccccc24)O3)cc1	1	-13	9	-12	nt	nt
COCC#Cc1ccc2c(c1)O[C@H](CN(C)C(=O)c1ccccc1)[C@@H](C)CN([C@H](C)CO)S2(=O)=O	-19*!	2	10	-5	-7.6	-12
COc1ccc(S(=O)(=O)N(C)C)cc1NC(=O)c1ccc2c(c1)NC(=O)C(C)S2 (stereo not given)	-21*	10	-4	0	-0.9	nt
CCN1[C@H](C(=O)NCc2ccccc2)[C@@H](CO)[C@@H]2Cn3c(ccc(-c4ccccc4)c3=O)[C@@H]21	-5	16	10	-1	nt	nt
Cc1ccccc1-n1c([C@@H]2C[C@H]2c2ccccc2)n[nH]c1=S	-28*	4	2	0	-18	-4.5
COc1cccc(S(=O)(=O)N2CCCCN3[C@H](C2)[C@@H](c2ccc(C#CC(C)C)cc2)[C@@H]3CO)c1	6	11	5	0	2.2	-6.3
CSc1nc(O)c(/C=C2\C=Nc3ccccc32)[nH]1	nt	nt	-52	nt	nt	nt
CN1CCN(C(=O)C[C@H]2CC[C@H]3[C@@H](COC[C@@H](O)CN3C(=O)Nc3ccc(Cl)cc3)O2)CC1	-19*	-86	-51	0	nt	?
C[C@@H]1CN([C@@H](C)CO)C(=O)c2cc(N(C)C)ccc2O[C@H]1CN(C)CC1CCCCC1	1	8	-7	0	nt	nt
CC(C)NC(=O)Nc1ccc2c(c1)C(=O)N(C)C[C@H](C)[C@@H](CN(C)C(=O)OC(C)(C)C)O2	-1	nt	nt	nt	nt	nt
CCCN1[C@@H]2c3ccc(-c4ccc(C(=O)N(C)C)cc4)c(=O)n3C[C@@H]2[C@@H](CO)[C@@H]1C(=O)NCC	3	2	-8	0	nt	nt
COc1ccc(C)cc1NC(=O)COC(=O)C1COc2ccccc2O1 (stereo not given)	27	4	-3	nt	nt	nt
C[C@@H]1CN([C@H](C)CO)C(=O)c2cc(NC(=O)Nc3cccc4ccccc34)ccc2O[C@@H]1CN(C)Cc1ccc(C(=O)O)cc1	0	7	31	17	nt	nt
C[C@H]1CN([C@@H](C)CO)C(=O)c2cc(NS(C)(=O)=O)ccc2O[C@@H]1CN(C)Cc1ccc(C(F)(F)F)cc1	0	-4	4	-2	nt	nt
